Here are results for five molecules from paper PMC4066402 (Genes & Development, 2014).

Assay [1] addresses T1, BODIPY-FL-N(Cys)-Spt5-(801–898) (S. pombe) (UniProt O13936).
T1 sequence (O13936 801-898, looked up): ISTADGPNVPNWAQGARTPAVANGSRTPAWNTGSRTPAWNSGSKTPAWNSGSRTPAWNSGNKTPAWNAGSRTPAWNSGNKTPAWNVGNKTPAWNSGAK
The assay can be described thus: fluorescence polarisation. (Polarisation of emitted light reports the rotation of a fluorescent probe.)

Another assay concerns the target T2, Pce1 G276R (Schizosaccharomyces pombe, UniProt P40997, G276R).
T2 sequence (P40997 1-402 G276R): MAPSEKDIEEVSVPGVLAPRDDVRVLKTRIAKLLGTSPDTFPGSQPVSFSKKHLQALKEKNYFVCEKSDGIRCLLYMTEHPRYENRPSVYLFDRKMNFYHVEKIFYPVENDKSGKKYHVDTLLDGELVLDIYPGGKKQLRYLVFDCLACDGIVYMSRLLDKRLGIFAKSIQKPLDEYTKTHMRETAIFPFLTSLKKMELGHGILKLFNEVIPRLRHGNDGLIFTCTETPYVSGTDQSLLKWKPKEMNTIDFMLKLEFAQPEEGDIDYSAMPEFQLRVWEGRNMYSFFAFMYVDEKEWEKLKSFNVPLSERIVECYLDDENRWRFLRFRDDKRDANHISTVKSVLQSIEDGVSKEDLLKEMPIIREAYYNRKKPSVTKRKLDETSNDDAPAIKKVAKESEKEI
The assay can be described thus: Fluorescence polarization binding of Spt5 CTD-. Also noted: species or system S. pombe. Summed up:
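Tag-free Pce1–GMP (His6Smt3 fusion made in E. coli, Ulp1-cleaved, gel-filtered, then guanylylated with 1 mM GTP/5 mM MgCl2 for 30 min on ice) was titrated against BODIPY-FL-N(Cys)-Spt5-(801–898) in 20 mM Tris-HCl, 4 mM DTT. Incubation was 15 min on ice. Read-out was polarization at ex 485/em 538 nm. Kd came from single-site fits, using a receptor-depletion model where half-saturation approached the ligand concentration.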

The subject of assay [2] is Pce1. Conditions: His tag affinity chromatography assay; ref Pei and Shuman 2002; cited from earlier work.
In assay [3] the target is T3, Pce1 (Schizosaccharomyces pombe, UniProt P40997).
T3 sequence (P40997 1-402): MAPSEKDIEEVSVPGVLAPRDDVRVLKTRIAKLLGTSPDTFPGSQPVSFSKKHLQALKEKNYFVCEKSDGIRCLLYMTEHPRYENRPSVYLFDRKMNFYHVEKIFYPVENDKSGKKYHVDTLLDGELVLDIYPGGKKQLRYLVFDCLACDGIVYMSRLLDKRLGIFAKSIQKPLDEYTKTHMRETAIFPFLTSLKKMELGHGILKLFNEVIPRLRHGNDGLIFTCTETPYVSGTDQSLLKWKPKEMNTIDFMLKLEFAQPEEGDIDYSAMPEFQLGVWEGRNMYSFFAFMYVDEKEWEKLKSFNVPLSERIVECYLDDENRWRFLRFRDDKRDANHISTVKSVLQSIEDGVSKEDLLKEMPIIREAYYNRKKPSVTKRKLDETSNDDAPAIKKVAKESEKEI
The assay can be described thus: Competition between labeled and unlabeled Spt5 CTD-. It counts as binding, S. pombe. Conditions: 1 μM Pce1 preincubated with untagged Spt5 CTD-(801–898) 15 min on ice, then 0.3 μM BODIPY-FL-Spt5 CTD-(801–898); pH 8.0; three independent experiments ± SEM.

B1: Schizosaccharomyces pombe RNA guanylyltransferase (GTase) Pce1, wild type, as the covalent Pce1–GMP intermediate (enzyme)
chain: SMAPSEKDIEEVSVPGVLAPRDDVRVLKTRIAKLLGTSPDTFPGSQPVSFSKKHLQALKEKNYFVCEKSDGIRCLLYMTEHPRYENRPSVYLFDRKMNFYHVEKIFYPVENDKSGKKYHVDTLLDGELVLDIYPGGKKQLRYLVFDCLACDGIVYMSRLLDKRLGIFAKSIQKPLDEYTKTHMRETAIFPFLTSLKKMELGHGILKLFNEVIPRLRHGNDGLIFTCTETPYVSGTDQSLLKWKPKEMNTIDFMLKLEFAQPEEGDIDYSAMPEFQLGVWEGRNMYSFFAFMYVDEKEWEKLKSFNVPLSERIVECYLDDENRWRFLRFRDDKRDANHISTVKSVLQSIEDGVSKEDLLKEMPIIREAYYNRKKPSVTKRKLDETSNDDAPAIKKVAKESEKEI
modifications: Lys67 covalently guanylylated (lysyl-Nζ-GMP)
As usually defined, the Kd is a measure of binding affinity in units of concentration. Low readings indicate higher affinity, high ones lower affinity. On to B1, for which, in assay [1], the Kd is 1.19 µM.

B2: Pce1-G276R (enzyme)
chain: SMAPSEKDIEEVSVPGVLAPRDDVRVLKTRIAKLLGTSPDTFPGSQPVSFSKKHLQALKEKNYFVCEKSDGIRCLLYMTEHPRYENRPSVYLFDRKMNFYHVEKIFYPVENDKSGKKYHVDTLLDGELVLDIYPGGKKQLRYLVFDCLACDGIVYMSRLLDKRLGIFAKSIQKPLDEYTKTHMRETAIFPFLTSLKKMELGHGILKLFNEVIPRLRHGNDGLIFTCTETPYVSGTDQSLLKWKPKEMNTIDFMLKLEFAQPEEGDIDYSAMPEFQLRVWEGRNMYSFFAFMYVDEKEWEKLKSFNVPLSERIVECYLDDENRWRFLRFRDDKRDANHISTVKSVLQSIEDGVSKEDLLKEMPIIREAYYNRKKPSVTKRKLDETSNDDAPAIKKVAKESEKEI
modifications: guanylylated in vitro (Pce1–GMP)
In the case of B2, the Kd in assay [1] was found to be 28.8 µM.

B3: BODIPY-FL-Spt5 CTD-(801–898): N(Cys)-Spt5-(801–898) labeled with BODIPY-FL at the N terminus via maleimide chemistry (protein, UniProt O13936 801-898, looked up, fragment)
chain: ISTADGPNVPNWAQGARTPAVANGSRTPAWNTGSRTPAWNSGSKTPAWNSGSRTPAWNSGNKTPAWNAGSRTPAWNSGNKTPAWNVGNKTPAWNSGAK
modifications: N-terminal Cys, BODIPY-FL label
On to B3, for which, in the assay with Pce1 G276R (Pce1-G276R vs wild-type Pce1), the “decrement in binding affinity” value is 24 fold. In the assay with Pce1 G276R (Pce1 G276R, 300 nM labeled ligand, pH 8.0, 50 mM NaCl, read at 23°C, triplicate), this molecule showed a Kd of 28.8 ± 4.3 µM.

B4: Spt5 CTD composed of 10 nonamer repeats: Spt5 CTD composed of 10 nonamer repeats (protein, UniProt O13936 801-898, looked up, fragment)
chain: ISTADGPNVPNWAQGARTPAVANGSRTPAWNTGSRTPAWNSGSKTPAWNSGSRTPAWNSGNKTPAWNAGSRTPAWNSGNKTPAWNVGNKTPAWNSGAK
Regarding B4, the “Pce1 binding to Spt5 CTD, dependence on number of nonamer repeats” value with Pce1 [2] is on record as “bound well”.

B5: Spt5-(801–898): purified recombinant Spt5-(801–898), composed of 10 nonamer repeats (protein, UniProt O13936 801-898, looked up, fragment)
chain: ISTADGPNVPNWAQGARTPAVANGSRTPAWNTGSRTPAWNSGSKTPAWNSGSRTPAWNSGNKTPAWNAGSRTPAWNSGNKTPAWNVGNKTPAWNSGAK
As a reminder, the Ki is the equilibrium dissociation constant of an inhibitor or competing ligand from its target. The low end stands for tighter binding, the high end for weaker binding. In turn, B5 yielded a Ki with Pce1 [3] of 0.61 ± 0.2 µM.
